The results in this text go back to ChEMBL document CHEMBL1121790, “Proposed dopaminergic pharmacophore of lergotrile, pergolide, and related ergot alkaloid derivatives” (1981).

Active and inactive are the calls of the source. The calls are words filed in the database; no cut-off is given here.

The subject of assay [1] is Felis catus. The assay is described as follows: Compound was tested for percentage decrease in mean arterial blood pressure at 300 mg/kg in anaesthetized cat. Type of assay: functional, Artery. Summed up:
(§1)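 Pentobarbital sodium (30 mg/kg, intrathorax) anaesthetised cats; arterial pressure from right femoral artery via pressure transducer. Compound given iv, doses spaced 0.48 log units. Change in mean arterial pressure (increase, i.e. transient primary pressor phase, and decrease) and in resting heart rate expressed as % of resting control; resting pressure (mmHg) and heart rate (beats/min) also recorded.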

Assay [2] concerns Felis catus. The assay is described as follows: Compound was tested for neuronal inhibition of postganglionic cardio accelerator nerve stimulation in anaesthetized cat at 2 Hz frequency at 30 mg/kg. Type of assay: functional. The conditions noted are these: Heart. Summed up:
(§2)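 Cats anaesthetised with pentobarbital sodium (30 mg/kg, intrathorax); arterial pressure recorded from right femoral artery. Postganglionic cardioaccelerator nerve stimulated at 2 Hz, 5 ms pulses, supramaximal voltage, 20-30 s trains. After stable controls, compound given iv in doses spaced 0.48 log units; inhibition of stimulation-induced tachycardia measured. Haloperidol 100 μg iv at end, inhibition redetermined. ID50 by probit analysis.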

Assay [3] relates to Felis catus. The assay is described as follows: Compound was tested for percentage decrease in heart rate at 300 mg/kg in anaesthetized cat. It counts as functional. An outline of the steps:
as §1

For assay [4], the system named is Felis catus. The assay is described as follows: Compound was tested for percentage increase in mean arterial blood pressure at 30 mg/kg in anaesthetized cat. It counts as functional, Artery. An outline of the steps:
as §1

For assay [5], the system named is Felis catus. The assay is described as follows: Potency relative to apomorphine at […] in anaesthetized cat; 0.07-0.33. It counts as functional.
In assay [6] the test system is Felis catus. The assay is described as follows: Compound was tested for percentage decrease in mean arterial blood pressure at 100 mg/kg in anaesthetized cat (resting mean arterial pressure (mmHg)). Type of assay: functional, Artery. Summed up: as §1
In assay [7] the test system is Felis catus. The assay is described as follows: Compound was tested for percentage decrease in heart rate at […] in anaesthetized cat (resting heart rate (beats/min)). Type of assay: functional. An outline of the steps:
as §1

The subject of assay [8] is Felis catus. The assay is described as follows: Compound was tested for neuronal inhibition of postganglionic cardio accelerator nerve stimulation in anaesthetized cat at 2 Hz frequency at 300 mg/kg. Type of assay: functional. The settings on record: Heart. Summed up:
as §2

In assay [9] the test system is Felis catus. The assay is described as follows: Compound was tested for percentage increase in mean arterial blood pressure at 300 mg/kg in anaesthetized cat. It counts as functional, Artery. Summed up: as §1
The test system of assay [10] is Felis catus. The assay is described as follows: Compound was tested for percentage decrease in heart rate at 30 mg/kg in anaesthetized cat. Type of assay: functional. An outline of the steps: as §1
Assay [11] deals with Felis catus. The assay is described as follows: Compound was tested for percentage increase in mean arterial blood pressure at 100 mg/kg in anaesthetized cat. Type of assay: functional, Artery. An outline of the steps:
as §1

Assay [12] has as its system Felis catus. The assay is described as follows: Compound was tested for inhibitory effect reversed by haloperidol (100 ug/kg) at […] in anaesthetized cat; Yes. Type of assay: functional, organism-based. An outline of the steps: as §2
The subject of assay [13] is Felis catus. The assay is described as follows: Compound was tested for percentage decrease in mean arterial blood pressure at 30 mg/kg in anaesthetized cat. Type of assay: functional, Artery. Summed up:
as §1

The subject of assay [14] is Felis catus. The assay is described as follows: Compound was tested for neuronal inhibition of postganglionic cardio accelerator nerve stimulation in anaesthetized cat at 2 Hz frequency at 100 mg/kg. It counts as functional. The conditions noted are these: Heart. An outline of the steps:
as §2

Assay [15] relates to Felis catus. The assay is described as follows: Sympathetic neuronal inhibiting activity in anaesthetized cat 30 at mg/kg; 0.12-0.33. It counts as functional. The conditions noted are these: Sympathetic neuron, read-out: ID50 (the source's name). An outline of the steps: as §2
Assay [16] concerns Felis catus. The assay is described as follows: Compound was tested for percentage decrease in heart rate at 100 mg/kg in anaesthetized cat. Type of assay: functional. An outline of the steps:
as §1

Assay [17] deals with Felis catus. The assay is described as follows: Compound was tested for percentage decrease in mean arterial blood pressure at 100 mg/kg in anaesthetized cat. Type of assay: functional, Artery. An outline of the steps: as §1
For assay [18], the system named is Felis catus. The assay is described as follows: Sympathetic neuronal inhibiting activity in anaesthetized cat at 30 mg/kg. Type of assay: functional. The conditions noted are these: Sympathetic neuron, read-out: ID50 (the source's name). Summed up:
as §2

Assay [19] relates to Felis catus. The assay is described as follows: Potency relative to apomorphine at 30 mg/kg in anaesthetized cat. Type of assay: functional.
The subject of assay [20] is Felis catus. The assay is described as follows: Compound was tested for neuronal inhibition of postganglionic cardio accelerator nerve stimulation in anaesthetized cat at 2 Hz frequency at 10 mg/kg. Type of assay: functional. The settings on record: Heart. Summed up: as §2
Assay [21] has as its system Felis catus. The assay is described as follows: Sympathetic neuronal inhibiting activity in anaesthetized cat 3 at mg/kg. It counts as functional. The settings on record: Sympathetic neuron, read-out: ID50 (the source's name). An outline of the steps:
as §2

Assay [22] deals with Felis catus. The assay is described as follows: Compound was tested for percentage increase in mean arterial blood pressure at 10 mg/kg in anaesthetized cat. Type of assay: functional, Artery. An outline of the steps:
as §1

Assay [23] deals with Felis catus. The assay is described as follows: Compound was tested for percentage decrease in mean arterial blood pressure at 3 mg/kg in anaesthetized cat. It counts as functional, Artery. Summed up: as §1
The test system of assay [24] is Felis catus. The assay is described as follows: Compound was tested for inhibitory effect reversed by haloperidol (100 ug/kg) at 3 mg/kg in anaesthetized cat; yes. Details: dose 3 mg/kg. Type of assay: functional, organism-based. An outline of the steps:
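Pentobarbital sodium (30 mg/kg) anaesthetised cats; arterial pressure recorded from the right femoral artery. Postganglionic cardioaccelerator nerve stimulated at 2 Hz with 5 ms pulses at supramaximal voltage, in 20-30 s trains. After stable controls, compound was given iv in doses spaced at 0.48 log intervals. Haloperidol (100 μg/kg iv) was then given and inhibition of nerve-evoked tachycardia redetermined.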

In assay [25] the test system is Felis catus. The assay is described as follows: Compound was tested for neuronal inhibition of postganglionic cardio accelerator nerve stimulation in anaesthetized cat at 2 Hz frequency at 3 mg/kg. It counts as functional. The conditions noted are these: Heart. Summed up:
as §2

Assay [26] concerns Felis catus. The assay is described as follows: Compound was tested for percentage decrease in mean arterial blood pressure at 10 mg/kg in anaesthetized cat (resting mean arterial pressure (mmHg)). Type of assay: functional, Artery. Summed up:
as §1

The subject of assay [27] is Felis catus. The assay is described as follows: Potency relative to apomorphine at 3 mg/kg in anaesthetized cat. Type of assay: functional.
Assay [28] concerns Felis catus. The assay is described as follows: Compound was tested for percentage decrease in heart rate at 10 mg/kg in anaesthetized cat. Type of assay: functional. Summed up: as §1
The subject of assay [29] is Felis catus. The assay is described as follows: Compound was tested for percentage increase in mean arterial blood pressure at 3 mg/kg in anaesthetized cat. It counts as functional, Artery. An outline of the steps:
as §1

The test system of assay [30] is Felis catus. The assay is described as follows: Compound was tested for percentage decrease in heart rate at 3 mg/kg in anaesthetized cat. Type of assay: functional. An outline of the steps:
as §1

On to `CNCCc1cccc2[nH]ccc12`, for which the Decrease was 10% with Felis catus [1]; 10% in the assay with Felis catus [3]; 18% with Felis catus [6]; 12% with Felis catus [7]; 7% with Felis catus [10]; 11% in the assay on Felis catus [13]. Besides, the inhibition in vivo at 30 mg/kg in the assay with Felis catus [2] was 29%. Besides, the Increase in the assay with Felis catus [4] was 6%; in the assay with Felis catus [9], 41%; in the assay with Felis catus [11], 16%. Also, in the assay on Felis catus [5], the Ratio worked out at 0.14. In addition, in the assay with Felis catus [8], testing at 300 mg/kg gave an inhibition in vivo of 77%. Besides, the Inhibitory effect entry in the assay with Felis catus [12] was “Yes”. Further, testing at 100 mg/kg in the assay on Felis catus [14] gave an inhibition in vivo of 60%. Moreover, the ED50 in the assay on Felis catus [15] was 0.22 µmol/kg.

Regarding `CN1C[C@H](CC#N)C[C@@H]2c3cccc4[nH]c(Cl)c(c34)C[C@H]21` [LERGOTRILE], the Decrease is recorded as 38% in the assay with Felis catus [1]; 12% in the assay with Felis catus [3]; 11% in the assay with Felis catus [10]; 10% in the assay with Felis catus [16]; 34% with Felis catus [17]; 22% in the assay on Felis catus [13]. In addition, at 30 mg/kg the inhibition in vivo in the assay on Felis catus [2] was 21%. Besides, 300 mg/kg produced 69% inhibition in vivo with Felis catus [8]. In the assay with Felis catus [12], the Inhibitory effect result was “Yes”. Further, the ED50 in the assay on Felis catus [18] came out at 0.27 µmol/kg. For the same compound, the inhibition in vivo at 100 mg/kg in the assay with Felis catus [14] came out at 57%. In the assay on Felis catus [19], the Ratio came to 0.08.

`CCCN1C[C@H](CSC)C[C@@H]2c3cccc4[nH]cc(c34)C[C@H]21` [PERGOLIDE] registered an inhibition in vivo at 10 mg/kg in the assay on Felis catus [20] of 59%. Moreover, the ED50 in the assay on Felis catus [21] was determined as 0.02 µmol/kg. At 30 mg/kg the inhibition in vivo with Felis catus [2] was 80%. The results for the Increase with Felis catus [4], in the assay on Felis catus [22] and with Felis catus [29] were 52%, 15% and 5%, respectively. In addition, the Decrease in the assay with Felis catus [23] is 5%; with Felis catus [10] it was 80%; in the assay on Felis catus [26], 8%; in the assay on Felis catus [28] it was 59%; in the assay with Felis catus [13], 6%; in the assay with Felis catus [30], 23%. In addition, the Inhibitory effect result with Felis catus [24] was “Active”. For the same compound, 3 mg/kg produced 23% inhibition in vivo in the assay on Felis catus [25]. In addition, the Ratio in the assay with Felis catus [27] came to 1.13.
